Data set [1] in a line: Stability in phosphate buffer assessed as half life at pH 7.7 by HPLC. Format: physicochemical. In a few lines:
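Incubation at 37 °C in 0.066 M pH 7.7 isotonic phosphate buffer. Samples injected directly onto HPLC (acetonitrile:water 20:80 to 50:50, detection 290 nm). Half-life calculated from decline in substrate concentration; mean of at least 2 determinations ± SD.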

The nature of data set [2]: Stability in 80% human plasma assessed as half life by HPLC. Format: ADME, cell-free. In a few lines:
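Plasma pooled from seven healthy donors, stored at −18 °C. Incubation at 37 °C in 80% plasma diluted with 0.066 M pH 7.4 isotonic phosphate buffer. Aliquots taken over time, diluted with acetonitrile, centrifuged, supernatant analysed by HPLC at 290 nm. t1/2 fitted from substrate loss; mean of at least 3 determinations ± SD.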

Data set [3] is described as follows: Octanol-phosphate buffer partition coefficient at pH 7.4 by HPLC. Format: physicochemical. The essentials:
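Octanol and pH 7.4 phosphate buffer, each pre-saturated with the other, at 25 °C. Compound dissolved in octanol, then shaken with buffer for 30 min to equilibrium. Each phase analysed separately by HPLC (acetonitrile:water 20:80 to 50:50, 290 nm). P taken as ratio of octanol to buffer peak areas. Mean of at least 3 determinations ± SD.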

The term half-life denotes the time needed for the level to fall by half in the phase considered. As a reminder, the logD is lipophilicity at a set pH, counting ionised and neutral species. The low end stands for lower lipophilicity, the high end for higher lipophilicity. As for `CC(=O)N[C@@H](C)C(=O)N(C)/N=N/c1ccc(C(C)=O)cc1`, the half-life in data set [1] is 13.9 h; in data set [2], 2.3 h. The logD in data set [3] is 1.51.

For the compound `CC(=O)N[C@@H](C)C(=O)N(C)/N=N/c1ccc(Br)cc1`, the half-life in data set [1] was 25.5 h; in data set [2], 5.7 h. The compound further returned a log distribution coefficient (logD) in data set [3] of 2.8.

Consider `CC(=O)N[C@@H](C)C(=O)N(C)/N=N/c1ccc(C#N)cc1`, for which the half-life in data set [1] is 9.8 h; in data set [2], 1 h. In data set [3], this compound showed a pH-dependent lipophilicity (logD) of 1.41.

Consider `CC(=O)NCC(=O)N(C)/N=N/c1ccc(C#N)cc1`, for which the half-life in data set [1] is 7.6 h; in data set [2] it was 1.2 h. In data set [3], this compound gave a logD of 1.1.

In the case of `CCOC(=O)c1ccc(/N=N/N(C)C(=O)[C@H](C)NC(C)=O)cc1`, the results for the half-life in data set [1] and in data set [2] were 15.7 h and 4.6 h, respectively. In data set [3], this compound displayed a logD of 2.52.

`CC(=O)N[C@H](C(=O)N(C)/N=N/c1ccc(C#N)cc1)C(C)C`: the half-life is 84.3 h in data set [1] and 5.7 h in data set [2]. Besides, the logD in data set [3] was found to be 2.18.

With `C[C@H](NC(=O)c1ccccc1)C(=O)N(C)/N=N/c1ccc(C#N)cc1`, the half-life is 9.2 h in data set [1] and 1.6 h in data set [2]. In data set [3], this compound gave a logD of 3.04.

In the case of `CC(=O)N[C@@H](C)C(=O)N(C)/N=N/c1ccc(C(N)=O)cc1`, the half-life was 18.4 h in data set [1] and 7.6 h in data set [2]. Also, in data set [3], the logD was determined as 0.69.

Consider `CC(=O)N[C@@H](C)C(=O)N(C)/N=N/c1ccc(C)cc1`, for which the half-life was 46.5 h in data set [1] and 15.1 h in data set [2]. Further, in data set [3], the logD was determined as 2.45.

`CC(=O)N[C@@H](Cc1ccccc1)C(=O)N(C)/N=N/c1ccc(C#N)cc1`: the half-life was 13.9 h in data set [1] and 2.4 h in data set [2]. In data set [3], this compound displayed a logD of 2.76.

Take `CCCC(=O)N[C@@H](C)C(=O)N(C)/N=N/c1ccc(C#N)cc1`: the half-life in data set [1] is 9.1 h; in data set [2], 1.1 h. For the same compound, the logD in data set [3] was 2.28.

Take `CCC(=O)N[C@@H](C)C(=O)N(C)/N=N/c1ccc(C#N)cc1`: the values for the half-life in data set [1] and in data set [2] were 10.1 h and 1.3 h, respectively. In addition, in data set [3], the logD worked out at 1.87.

The values above are taken from ChEMBL document CHEMBL1137695, “Towards an efficient prodrug of the alkylating metabolite monomethyltriazene: synthesis and stability of N-acylamino acid derivatives of triazenes” (Eur J Med Chem, 2009).
